ChEMBL document CHEMBL4346701, “Synthesis and biological evaluation of tryptophan-derived rhodanine derivatives as PTP1B inhibitors and anti-bacterial agents” (Eur J Med Chem, 2019)
Converted amounts (≈) assume the structure as drawn.

Columns and labels:
[1] = molecular target: T1, Tyrosine-protein phosphatase non-receptor type 1 (Homo sapiens, UniProt P18031); test: Inhibition of human recombinant GST-tagged PTP1B expressed in Escherichia coli BL21 (DE3) using pNPP as substrate measured for 2 mins by colorimetric analysis
T1 sequence (P18031 whole entry): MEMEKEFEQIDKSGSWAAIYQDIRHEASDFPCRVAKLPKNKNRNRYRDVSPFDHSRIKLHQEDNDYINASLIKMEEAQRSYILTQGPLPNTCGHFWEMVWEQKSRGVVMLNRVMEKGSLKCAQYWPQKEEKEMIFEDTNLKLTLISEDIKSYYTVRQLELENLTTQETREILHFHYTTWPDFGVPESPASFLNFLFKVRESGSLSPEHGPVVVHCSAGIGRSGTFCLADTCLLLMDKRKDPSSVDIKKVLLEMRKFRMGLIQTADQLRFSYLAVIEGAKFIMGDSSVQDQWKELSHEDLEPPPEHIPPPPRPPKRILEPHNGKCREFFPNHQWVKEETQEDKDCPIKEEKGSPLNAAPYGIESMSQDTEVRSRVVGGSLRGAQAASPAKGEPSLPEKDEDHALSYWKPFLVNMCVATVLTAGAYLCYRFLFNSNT

Staphylococcus aureus [2] = test: Antibacterial activity against Staphylococcus aureus RN4220 assessed as reduction in bacterial cell growth incubated for 24 hrs by ELISA; format: functional; conditions: RN4220, 24 h
In short: (§1)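 MICs determined by serial dilution in 96-well microtiter plates. The strain panel included Gram-positive S. aureus strains and multidrug-resistant clinical isolates. Gatifloxacin, moxifloxacin, norfloxacin and oxacillin served as antibacterial positive controls.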

Staphylococcus aureus [3] = test: Antibacterial activity against Staphylococcus aureus KCTC209 assessed as reduction in bacterial cell growth incubated for 24 hrs by ELISA; format: functional; conditions: KCTC209, 24 h; in short: as §1
Staphylococcus aureus [4] = test: Antibacterial activity against Staphylococcus aureus KCTC503 assessed as reduction in bacterial cell growth incubated for 24 hrs by ELISA; format: functional; conditions: KCTC503, 24 h; in short: as §1
Streptococcus mutans = test: Antibacterial activity against Streptococcus mutans KCTC3289 assessed as reduction in bacterial cell growth incubated for 24 hrs by ELISA; format: functional; conditions: KCTC3289, 24 h
In short: (§2)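 MIC determined by serial dilution in 96-well microtiter plates. Strains used were E. coli 1924 and P. aeruginosa 2742 (Gram-negative), S. mutans 3289 (Gram-positive) and the fungus C. albicans 7535. Gatifloxacin, moxifloxacin, norfloxacin and oxacillin served as antibacterial reference agents, and fluconazole as the antifungal reference.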

Escherichia coli = test: Antibacterial activity against Escherichia coli 1924 assessed as reduction in bacterial cell growth incubated for 24 hrs by ELISA; format: functional; conditions: Escherichia coli, 1924, 24 h; in short: as §2
Pseudomonas aeruginosa = test: Antibacterial activity against Pseudomonas aeruginosa 2742 assessed as reduction in bacterial cell growth incubated for 24 hrs by ELISA; format: functional; conditions: Pseudomonas aeruginosa, 2742, 24 h; in short: as §2
Candida albicans = test: Antifungal activity against Candida albicans 7535 assessed as reduction in bacterial cell growth incubated for 24 hrs by ELISA; format: functional; conditions: Candida albicans, 7535, 24 h; in short: as §2
Staphylococcus aureus [5] = test: Antibacterial activity against Methicillin-resistant Staphylococcus aureus CCARM 3167 assessed as reduction in bacterial cell growth incubated for 24 hrs by ELISA; format: functional; conditions: CCARM 3167, 24 h; in short: as §1
Staphylococcus aureus [6] = test: Antibacterial activity against Methicillin-resistant Staphylococcus aureus CCARM 3506 assessed as reduction in bacterial cell growth incubated for 24 hrs by ELISA; format: functional; conditions: CCARM 3506, 24 h; in short: as §1
Staphylococcus aureus [7] = test: Antibacterial activity against Quinolone-resistant Staphylococcus aureus CCARM 3505 assessed as reduction in bacterial cell growth incubated for 24 hrs by ELISA; format: functional; conditions: CCARM 3505, 24 h; in short: as §1
Staphylococcus aureus [8] = test: Antibacterial activity against Quinolone-resistant Staphylococcus aureus CCARM 3519 assessed as reduction in bacterial cell growth incubated for 24 hrs by ELISA; format: functional; conditions: CCARM 3519, 24 h; in short: as §1

| Compound | IC50 [1] | MIC (Staphylococcus aureus [2]) | MIC (Staphylococcus aureus [3]) | MIC (Staphylococcus aureus [4]) | MIC (Streptococcus mutans) | MIC (Escherichia coli) | MIC (Pseudomonas aeruginosa) | MIC (Candida albicans) | MIC (Staphylococcus aureus [5]) | MIC (Staphylococcus aureus [6]) | MIC (Staphylococcus aureus [7]) | MIC (Staphylococcus aureus [8]) |
| --- | --- | --- | --- | --- | --- | --- | --- | --- | --- | --- | --- | --- |
| O=C(O)C(Cc1c[nH]c2ccccc12)N1C(=O)/C(=C/c2cccc(OCc3ccc(Br)cc3)c2)SC1=S (stereo unspecified) | 2700 nM | 2 µg/mL (≈ 3.37 µM) | 4 µg/mL (≈ 6.74 µM) | 4 µg/mL (≈ 6.74 µM) | 4 µg/mL (≈ 6.74 µM) | 8 µg/mL (≈ 13.5 µM) | > 64 µg/mL | > 64 µg/mL | 8 µg/mL (≈ 13.5 µM) | 8 µg/mL (≈ 13.5 µM) | 8 µg/mL (≈ 13.5 µM) | 4 µg/mL (≈ 6.74 µM) |
| O=C(O)C(Cc1c[nH]c2ccccc12)N1C(=O)/C(=C/c2ccc3cc(OCc4ccccc4)ccc3c2)SC1=S (stereo unspecified) | 820 nM | 8 µg/mL (≈ 14.2 µM) | – | – | 8 µg/mL (≈ 14.2 µM) | 8 µg/mL (≈ 14.2 µM) | > 64 µg/mL | > 64 µg/mL | 8 µg/mL (≈ 14.2 µM) | 8 µg/mL (≈ 14.2 µM) | 4 µg/mL (≈ 7.08 µM) | 8 µg/mL (≈ 14.2 µM) |
| COc1cc(/C=C2\SC(=S)N(C(Cc3c[nH]c4ccccc34)C(=O)O)C2=O)ccc1OCc1ccc(Br)cc1 (stereo unspecified) | 3180 nM | 4 µg/mL (≈ 6.41 µM) | 4 µg/mL (≈ 6.41 µM) | 4 µg/mL (≈ 6.41 µM) | 8 µg/mL (≈ 12.8 µM) | 8 µg/mL (≈ 12.8 µM) | > 64 µg/mL | > 64 µg/mL | 4 µg/mL (≈ 6.41 µM) | 4 µg/mL (≈ 6.41 µM) | 4 µg/mL (≈ 6.41 µM) | 8 µg/mL (≈ 12.8 µM) |
| COc1cc(/C=C2\SC(=S)N(C(Cc3c[nH]c4ccccc34)C(=O)O)C2=O)ccc1OCc1ccccc1 (stereo unspecified) | 5770 nM | 8 µg/mL (≈ 14.7 µM) | 8 µg/mL (≈ 14.7 µM) | 8 µg/mL (≈ 14.7 µM) | 8 µg/mL (≈ 14.7 µM) | 16 µg/mL (≈ 29.4 µM) | > 64 µg/mL | > 64 µg/mL | 8 µg/mL (≈ 14.7 µM) | 8 µg/mL (≈ 14.7 µM) | 8 µg/mL (≈ 14.7 µM) | 16 µg/mL (≈ 29.4 µM) |
| OC(Cn1cncn1)(Cn1cncn1)c1ccc(F)cc1F [FLUCONAZOLE] | – | – | – | – | – | – | – | 1 µg/mL (≈ 3.27 µM) | – | – | – | – |
| O=C(O)C(Cc1c[nH]c2ccccc12)N1C(=O)/C(=C/c2ccc3cc(OCc4cccc(Cl)c4)ccc3c2)SC1=S (stereo unspecified) | 720 nM | 4 µg/mL (≈ 6.68 µM) | – | – | 2 µg/mL (≈ 3.34 µM) | 2 µg/mL (≈ 3.34 µM) | > 64 µg/mL | > 64 µg/mL | 2 µg/mL (≈ 3.34 µM) | 4 µg/mL (≈ 6.68 µM) | 8 µg/mL (≈ 13.4 µM) | 8 µg/mL (≈ 13.4 µM) |
| COc1ccccc1COc1ccc2cc(/C=C3\SC(=S)N(C(Cc4c[nH]c5ccccc45)C(=O)O)C3=O)ccc2c1 (stereo unspecified) | 1530 nM | 8 µg/mL (≈ 13.5 µM) | – | – | 8 µg/mL (≈ 13.5 µM) | 16 µg/mL (≈ 26.9 µM) | > 64 µg/mL | > 64 µg/mL | 8 µg/mL (≈ 13.5 µM) | 8 µg/mL (≈ 13.5 µM) | 8 µg/mL (≈ 13.5 µM) | 8 µg/mL (≈ 13.5 µM) |
| O=C(O)C(Cc1c[nH]c2ccccc12)N1C(=O)/C(=C/c2ccc(OCc3ccc(Cl)cc3Cl)cc2)SC1=S (stereo unspecified) | 3380 nM | 4 µg/mL (≈ 6.85 µM) | 4 µg/mL (≈ 6.85 µM) | 8 µg/mL (≈ 13.7 µM) | 8 µg/mL (≈ 13.7 µM) | 8 µg/mL (≈ 13.7 µM) | > 64 µg/mL | > 64 µg/mL | 8 µg/mL (≈ 13.7 µM) | 8 µg/mL (≈ 13.7 µM) | 8 µg/mL (≈ 13.7 µM) | 16 µg/mL (≈ 27.4 µM) |
| COc1ccc(COc2ccc3cc(/C=C4\SC(=S)N(C(Cc5c[nH]c6ccccc56)C(=O)O)C4=O)ccc3c2)cc1 (stereo unspecified) | 1450 nM | 8 µg/mL (≈ 13.5 µM) | – | – | 8 µg/mL (≈ 13.5 µM) | 16 µg/mL (≈ 26.9 µM) | > 64 µg/mL | > 64 µg/mL | 8 µg/mL (≈ 13.5 µM) | 8 µg/mL (≈ 13.5 µM) | 8 µg/mL (≈ 13.5 µM) | 8 µg/mL (≈ 13.5 µM) |
| O=C(O)C(Cc1c[nH]c2ccccc12)N1C(=O)/C(=C/c2ccc3cc(OCc4ccccc4Cl)ccc3c2)SC1=S (stereo unspecified) | 800 nM | 4 µg/mL (≈ 6.68 µM) | – | – | 2 µg/mL (≈ 3.34 µM) | 4 µg/mL (≈ 6.68 µM) | > 64 µg/mL | > 64 µg/mL | 2 µg/mL (≈ 3.34 µM) | 4 µg/mL (≈ 6.68 µM) | 4 µg/mL (≈ 6.68 µM) | 4 µg/mL (≈ 6.68 µM) |
| Cc1onc(-c2ccccc2)c1C(=O)N[C@@H]1C(=O)N2[C@@H]1SC(C)(C)[C@@H]2C(=O)O [OXACILLIN] | – | – | – | – | – | – | – | – | > 64 µg/mL | > 64 µg/mL | 1 µg/mL (≈ 2.49 µM) | 1 µg/mL (≈ 2.49 µM) |
| CCn1cc(C(=O)O)c(=O)c2cc(F)c(N3CCNCC3)cc21 [NORFLOXACIN] | – | – | – | – | – | – | – | – | 8 µg/mL (≈ 25.1 µM) | 4 µg/mL (≈ 12.5 µM) | > 64 µg/mL | > 64 µg/mL |
| COc1c(N2C[C@@H]3CCCN[C@@H]3C2)c(F)cc2c(=O)c(C(=O)O)cn(C3CC3)c12 [MOXIFLOXACIN] | – | 0.25 µg/mL (≈ 0.623 µM) | – | 2 µg/mL (≈ 4.98 µM) | 0.25 µg/mL (≈ 0.623 µM) | – | – | 0.5 µg/mL (≈ 1.25 µM) | – | – | – | 4 µg/mL (≈ 9.96 µM) |
| COc1c(N2CCNC(C)C2)c(F)cc2c(=O)c(C(=O)O)cn(C3CC3)c12 (stereo unspecified) [GATIFLOXACIN] | – | 0.25 µg/mL (≈ 0.666 µM) | 2 µg/mL (≈ 5.33 µM) | 4 µg/mL (≈ 10.7 µM) | 0.25 µg/mL (≈ 0.666 µM) | 2 µg/mL (≈ 5.33 µM) | 1 µg/mL (≈ 2.66 µM) | – | 2 µg/mL (≈ 5.33 µM) | 2 µg/mL (≈ 5.33 µM) | 8 µg/mL (≈ 21.3 µM) | 4 µg/mL (≈ 10.7 µM) |
| COc1cccc(COc2ccc3cc(/C=C4\SC(=S)N(C(Cc5c[nH]c6ccccc56)C(=O)O)C4=O)ccc3c2)c1 (stereo unspecified) | 1670 nM | 8 µg/mL (≈ 13.5 µM) | – | – | 8 µg/mL (≈ 13.5 µM) | 16 µg/mL (≈ 26.9 µM) | > 64 µg/mL | > 64 µg/mL | 8 µg/mL (≈ 13.5 µM) | 16 µg/mL (≈ 26.9 µM) | 8 µg/mL (≈ 13.5 µM) | 16 µg/mL (≈ 26.9 µM) |
| O=C(O)CN1C(=O)/C(=C/c2ccc3cc(OCc4ccc(F)cc4)ccc3c2)SC1=S | – | 4 µg/mL (≈ 8.82 µM) | – | 4 µg/mL (≈ 8.82 µM) | – | > 64 µg/mL | > 64 µg/mL | > 64 µg/mL | 4 µg/mL (≈ 8.82 µM) | 2 µg/mL (≈ 4.41 µM) | 4 µg/mL (≈ 8.82 µM) | 4 µg/mL (≈ 8.82 µM) |
